Common to all, as to type: functional
The species entered for test [1] is Cavia porcellus. Put plainly: Results of Open epicutaneous test (OET) in guinea pigs sensitized by mono […] (18) and expressed as No. of sensitive animals out of 8 animals tested. In short, it runs like this: (§1)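 Guinea pigs sensitized by an injection repeated 4 times on alternate days, followed by 15 days rest before open epicutaneous challenge. Controls received intradermal 1:1 FCA-saline emulsion on alternate days, five injections in all. Irritation thresholds were first set on FCA-injected controls using the elicitation procedure. Read-out was average skin reaction and number of sensitive animals.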

The species entered for test [2] is Cavia porcellus. The test is described as follows: Results of Open epicutaneous test (OET) in guinea pigs sensitized by mixture of mono […] (18) and (19) and expressed as No. of sensitive animals out of 8 animals tested. In short, it runs like this:
as §1

Test [3] is filed under the species Cavia porcellus. The test is described as follows: Results of Open epicutaneous test (OET) in guinea pigs sensitized by bi […] (3) and expressed as No. of sensitive animals out of 8 animals tested. In short, it runs like this: as §1
For test [4], the species on record is Cavia porcellus. Put plainly: Open epicutaneous test (OET) was conducted using 0.72 M compound deposited on a circular shaved flank of guinea pig sensitized by mono […] (18); no reaction. In outline:
as §1

The species named for test [5] is Cavia porcellus. Put plainly: Open epicutaneous test (OET) was conducted using 0.72 M compound deposited on a circular shaved flank of guinea pig sensitized by mono […] (19); erythema plus swelling going well beyond test area. In short, it runs like this:
as §1

The species entered for test [6] is Cavia porcellus. The test is described as follows: Open epicutaneous test (OET) was conducted using 0.72 M compound deposited on a circular shaved flank of guinea pig sensitized by double […] (3); no reaction. In short, it runs like this: as §1
Test [7] is filed under the species Cavia porcellus. Put plainly: Results of Open epicutaneous test (OET) in guinea pigs sensitized by mono […] (19) and expressed as No. of sensitive animals out of 8 animals tested. In short, it runs like this:
as §1

For test [8], the species on record is Cavia porcellus. The test is described as follows: Open epicutaneous test (OET) was conducted using 0.72 M compound deposited on a circular shaved flank of guinea pig sensitized by mixture of mono […] (18) and (19); erythema on the test area. In short, it runs like this: as §1
The species named for test [9] is Cavia porcellus. Put plainly: Open epicutaneous test (OET) was conducted using 0.72 M compound deposited on a circular shaved flank of guinea pig sensitized by bi […] (3); erythema on the test area. The following applies: in the assay text read “0.072 M” for “0.72 M”. In outline:
as §1

Test [10] is filed under the species Cavia porcellus. The test is described as follows: Open epicutaneous test (OET) was conducted using 0.72 M compound deposited on a circular shaved flank of guinea pig sensitized by mono […] (19); no reaction. The following applies: in the assay text read “0.072 M” for “0.72 M”. In outline: as §1
For test [11], the species on record is Cavia porcellus. Put plainly: Open epicutaneous test (OET) was conducted using 0.72 M compound deposited on a circular shaved flank of guinea pig sensitized by mono […] (18); erythema on the test area. In short, it runs like this:
as §1

Each structure is given as a SMILES string. Some results are limits rather than exact numbers.

For `C=C1CC(CCCCCCc2cccc(OC)c2OC)OC1=O` (centres undefined), the “No. of sensitive animals” value came to 0 in the test listed under Cavia porcellus [1], 8 in the test listed under Cavia porcellus [2], 0 in the test listed under Cavia porcellus [3] and 8 in the test listed under Cavia porcellus [7]. Besides, the Average skin reaction was determined as 0 in the test listed under Cavia porcellus [4], 2.6 in the test filed under Cavia porcellus [5], 0 in the test listed under Cavia porcellus [6] and 1.1 in the test listed under Cavia porcellus [8].

As for `C=C1CC(CCCCCCc2cccc(O)c2O)OC1=O` (centres undefined), the “No. of sensitive animals” value in the test filed under Cavia porcellus [1] was found to be 3; in the test listed under Cavia porcellus [2] it was 8; in the test filed under Cavia porcellus [3], 6; in the test listed under Cavia porcellus [7], 1. For the same molecule, the Average skin reaction in the test filed under Cavia porcellus [4] was 0.2; in the test filed under Cavia porcellus [9] it was 0.9; in the test listed under Cavia porcellus [10], less than 0.1; in the test listed under Cavia porcellus [8], 0.9.

In the case of `CC1CC(CCCCCCc2cccc(O)c2O)OC1=O` (centres undefined), the “No. of sensitive animals” value in the test listed under Cavia porcellus [1] is 7; in the test filed under Cavia porcellus [2] it was 8; in the test filed under Cavia porcellus [3], 6; in the test filed under Cavia porcellus [7], 0. Moreover, the Average skin reaction in the test filed under Cavia porcellus [9] was 0.8; in the test filed under Cavia porcellus [11], 1.4; in the test listed under Cavia porcellus [10] it was 0; in the test filed under Cavia porcellus [8], 1.1.
